These compounds were tested on Mus musculus (assay: Biodistribution in tumor of C57BL/6J mouse bearing mouse B16F0 cells at 0.37 to 1.85 MBq, iv after 1 hr by gamma counting method). Details: in vivo.
Format: ADME, organism-based
Outline: (§1)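 Female C57BL/6J mice (5−6 weeks), s.c. inoculated on left flank with 3 × 10^5 B16F0 cells in Ca2+/Mg2+-free PBS, used 11 days later (tumors 2−12 mm). Radiotracer given via tail vein in 100 μL (~0.37 MBq for 1−24 h, 1.85 MBq for 48 h). Organs dissected, weighed, γ-counted, decay corrected. Expressed as % ID/g against injected-dose dilutions. Mean ± SEM, n = 5.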

Row | Drug uptake [% ID/g] | Structure (SMILES)
1 | 19.2 | O=C(c1ccc2c(n1)NCCC2)N1CCN(Cc2ccc([123I])cc2)CC1
2 | 17.1 | O=C(c1ccc2cccnc2n1)N1CCN(Cc2ccc([123I])cc2)CC1
3 | 10.3 | O=C(CN1Cc2ccccc2C1=O)N1C[C@H]2CN(Cc3ccc([123I])cc3)C[C@H]2C1
4 | 6.2 | O=C(CN1Cc2ccccc2C1=O)NC1CCN(Cc2ccc([123I])cc2)CC1

What follows are compounds tested on Mus musculus (assay: Biodistribution in thyroid gland of C57BL/6J mouse bearing mouse B16F0 cells at 0.37 to 1.85 MBq, iv after 24 hrs by gamma counting method). Details: in vivo.
Format: ADME, organism-based
Outline: as §1

Row | Drug uptake [% ID/g] | Structure (SMILES)
5 | 2 | O=C(c1ccc2c(n1)NCCC2)N1CCN(Cc2ccc([123I])cc2)CC1
6 | 2.9 | O=C(c1ccc2cccnc2n1)N1CCN(Cc2ccc([123I])cc2)CC1
7 | 1 | O=C(CN1Cc2ccccc2C1=O)N1C[C@H]2CN(Cc3ccc([123I])cc3)C[C@H]2C1
8 | 2.6 | O=C(CN1Cc2ccccc2C1=O)NC1CCN(Cc2ccc([123I])cc2)CC1

What follows are compounds tested on Mus musculus (assay: Biodistribution in thyroid gland of C57BL/6J mouse bearing mouse B16F0 cells at 0.37 to 1.85 MBq, iv after 48 hrs by gamma counting method). Details: in vivo.
Format: ADME, organism-based
Outline: as §1

Row | Drug uptake [% ID/g] | Structure (SMILES)
9 | 2.1 | O=C(c1ccc2c(n1)NCCC2)N1CCN(Cc2ccc([123I])cc2)CC1
10 | 5.3 | O=C(c1ccc2cccnc2n1)N1CCN(Cc2ccc([123I])cc2)CC1
11 | 3.4 | O=C(CN1Cc2ccccc2C1=O)N1C[C@H]2CN(Cc3ccc([123I])cc3)C[C@H]2C1
12 | 2.4 | O=C(CN1Cc2ccccc2C1=O)NC1CCN(Cc2ccc([123I])cc2)CC1

Each compound was assayed on Spleen (assay: Biodistribution in spleen of C57BL/6J mouse bearing mouse B16F0 cells at 0.37 to 1.85 MBq, iv after 24 hrs by gamma counting method). Details: in vivo.
Format: ADME, organism-based
Outline: as §1

Row | Drug uptake [% ID/g] | Structure (SMILES)
13 | 0.2 | O=C(c1ccc2c(n1)NCCC2)N1CCN(Cc2ccc([123I])cc2)CC1
14 | 0.5 | O=C(c1ccc2cccnc2n1)N1CCN(Cc2ccc([123I])cc2)CC1
15 | 0.05 | O=C(CN1Cc2ccccc2C1=O)N1C[C@H]2CN(Cc3ccc([123I])cc3)C[C@H]2C1
16 | 1.2 | O=C(CN1Cc2ccccc2C1=O)NC1CCN(Cc2ccc([123I])cc2)CC1
